Data on one compound can be found in ChEMBL document CHEMBL5260803, “Discovery of Novel, Orally Bioavailable β-Amino Acid Azaindole Inhibitors of Influenza PB2” (ACS Med Chem Lett, 2017).

Molecules are shown by their SMILES.

Holding throughout (assay type): functional, organism-based
Experiment [1] relates to Influenza A virus. Description: Antiviral activity against oseltamivir resistant Influenza A virus A/Georgia/20/2006 (H1N1) infected in MDCK cells incubated for 72 hrs by cell protection assay. The essentials:
(§1)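 MDCK cells incubated with test compound and influenza A virus for 72 h. EC50 is the concentration giving 50% cell protection, reported as the mean of N=3. Oseltamivir resistant or sensitive status was assigned by externally validated phenotypic or genetic analysis.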

Experiment [2] concerns Influenza A virus. Description: Antiviral activity against oseltamivir resistant Influenza A virus A/Texas/12/2007 (H3N2) infected in MDCK cells incubated for 72 hrs by cell protection assay. The essentials:
as §1

The test system of experiment [3] is Influenza A virus. As to the kind of experiment: Antiviral activity against oseltamivir resistant Influenza A virus A/Texas/48/2009 (H1N1) infected in MDCK cells incubated for 72 hrs by cell protection assay. The essentials:
as §1

As usually defined, the EC50 is the concentration needed to bring the measured effect to its halfway point. Read a high EC50 as lower potency in that assay. On to `CC(C)(C)[C@@H](CC(=O)O)Nc1nc(-c2c[nH]c3ncc(F)cc23)ncc1F`, for which the figures for the EC50 with Influenza A virus [1], in the experiment with Influenza A virus [2] and in the experiment on Influenza A virus [3] were 2 nM, 30 nM and 2 nM, respectively.
